Calls of active or inactive are those of the source. No cut-off for these calls is given here.
Experiments:
Salmonella typhi = assay: Bactericidal activity against Salmonella typhi CECT 409 at 0.2 mg/disk after 24 hrs by agar diffusion assay; assay type: functional; conditions: for Activity: Salmonella enterica subsp. enterica serovar Typhi
Procedure, shortened: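 Bacteria from 24-h slant cultures reactivated in Nutrient Broth for 24 h at 28 or 37 °C depending on strain. 1 mL of suspension was placed in a plate and overlaid with 15 mL Plate Count Agar. After solidification, five paper disks loaded with compound were applied. Plates were incubated 24 h in the dark at 28 or 37 °C depending on strain.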

Enterococcus faecalis = assay: Bactericidal activity against Enterococcus faecalis CECT 481 at 0.2 mg/disk after 24 hrs by agar diffusion assay; assay type: functional
Procedure, shortened: (§1)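 Each bacterium, kept as 24-h cultures on solid-medium slants, was reactivated in Nutrient Broth for 24 h at 28 or 37 °C depending on species. 1 mL of this suspension was plated and overlaid with 15 mL Plate Count Agar. Once the agar solidified, five paper disks loaded with test product were applied. Plates were incubated 24 h in the dark at 28 or 37 °C by species.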

Geotrichum candidum [1] = assay: Fungicidal activity against Geotrichum candidum CCM 245 at 0.4 mg/disk after 48 hrs by agar diffusion assay; assay type: functional, organism-based
Procedure, shortened: (§2)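 Fungi were grown 7 days at 28 °C on PDA, then suspended in 0.05% Tween 80 in sterile water to about 10^6 conidia/mL. 1 mL was mixed into 15 mL PDA. After setting, four 0.5 cm paper disks impregnated with test product were added. Controls were solvent-only disks and benomyl disks, dosed per fungus. The read-out was the no-growth inhibition zone (mm), as the mean ± SE of three independent experiments.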

Trichoderma viride [2] = assay: Fungicidal activity against Trichoderma viride CECT 2423 at 0.4 mg/disk after 48 hrs by agar diffusion assay; assay type: functional, organism-based; procedure, shortened: as §2
Fusarium culmorum [3] = assay: Fungicidal activity against Fusarium culmorum CCM 172 at […] after 48 hrs by agar diffusion assay; assay type: functional, organism-based; conditions: 0.4 mg/disk; procedure, shortened: as §2
[4] = tested on: Phytophthora citrophthora; assay: Fungicidal activity against Phytophthora citrophthora CECT 2353 at 0.4 mg/disk after 48 hrs by agar diffusion assay; assay type: functional, organism-based; procedure, shortened: as §2
Aspergillus parasiticus [5] = assay: Fungicidal activity against Aspergillus parasiticus CECT 2681 at 0.4 mg/disk after 48 hrs by agar diffusion assay; assay type: functional, organism-based; procedure, shortened: as §2
Escherichia coli [6] = assay: Bactericidal activity against Escherichia coli CECT 100 at 0.2 mg/disk after 24 hrs by agar diffusion assay; assay type: functional; procedure, shortened: as §1
Staphylococcus aureus = assay: Bactericidal activity against Staphylococcus aureus CECT 86 at 0.2 mg/disk after 24 hrs by agar diffusion assay; assay type: functional; procedure, shortened: as §1
[7] = tested on: Pectobacterium carotovorum; assay: Bactericidal activity against Erwinia carotovora CECT 225 at 0.2 mg/disk after 24 hrs by agar diffusion assay; assay type: functional; procedure, shortened: as §1
Escherichia coli [8] = assay: Bactericidal activity against Escherichia coli CECT 405 at 0.2 mg/disk after 24 hrs by agar diffusion assay; assay type: functional; procedure, shortened: as §1
Bacillus cereus = assay: Bactericidal activity against Bacillus cereus CECT 148 at 0.2 mg/disk after 24 hrs by agar diffusion assay; assay type: functional; procedure, shortened: as §1
Trichoderma viride [9] = assay: Fungicidal activity against Trichoderma viride CECT 2423 at 0.2 mg/disk after 48 hrs by agar diffusion assay; assay type: functional; procedure, shortened: as §2
Geotrichum candidum [10] = assay: Fungicidal activity against Geotrichum candidum CCM 245 at 0.2 mg/disk after 48 hrs by agar diffusion assay; assay type: functional; procedure, shortened: as §2
Fusarium culmorum [11] = assay: Fungicidal activity against Fusarium culmorum CCM 172 at 0.2 mg/disk after 48 hrs by agar diffusion assay; assay type: functional; procedure, shortened: as §2
[12] = tested on: Phytophthora citrophthora; assay: Fungicidal activity against Phytophthora citrophthora CECT 2353 at 0.2 mg/disk after 48 hrs by agar diffusion assay; assay type: functional; procedure, shortened: as §2
Aspergillus parasiticus [13] = assay: Fungicidal activity against Aspergillus parasiticus CECT 2681 at 0.2 mg/disk after 48 hrs by agar diffusion assay; assay type: functional; procedure, shortened: as §2

| SMILES | Activity (Salmonella typhi) | Activity (Enterococcus faecalis) | Activity (Geotrichum candidum [1]) | Activity (Trichoderma viride [2]) | Activity (Fusarium culmorum [3]) | Activity [4] | Activity (Aspergillus parasiticus [5]) | Activity (Escherichia coli [6]) | Activity (Staphylococcus aureus) | Activity [7] | Activity (Escherichia coli [8]) | Activity (Bacillus cereus) | inhibition zone (IZ) (Salmonella typhi) [mm] | inhibition zone (IZ) (Enterococcus faecalis) [mm] | inhibition zone (IZ) (Escherichia coli [6]) [mm] | inhibition zone (IZ) (Staphylococcus aureus) [mm] | inhibition zone (IZ) [7] [mm] | inhibition zone (IZ) (Escherichia coli [8]) [mm] | inhibition zone (IZ) (Bacillus cereus) [mm] | inhibition zone (IZ) (Trichoderma viride [9]) [mm] | other results |
| --- | --- | --- | --- | --- | --- | --- | --- | --- | --- | --- | --- | --- | --- | --- | --- | --- | --- | --- | --- | --- | --- |
| O=C(COc1cc2c(cc1OCC(=O)Nc1ccccc1)C1CCC(=O)N1CC2)Nc1ccccc1 (stereo not drawn) | inactive | inactive | inactive | inactive | inactive | inactive | inactive | inactive | inactive | inactive | inactive | inactive |  |  |  |  |  |  |  |  |  |
| O=C1CCC2c3ccc(O)cc3CCN12 (stereo not drawn) |  |  |  |  |  |  |  |  |  |  |  |  | 0 | 0 | 0 | 0 | 0 | 0 | 7.5 |  | Activity (Trichoderma viride [9]): inactive; Activity (Geotrichum candidum [10]): inactive; Activity (Fusarium culmorum [11]): inactive; Activity [12]: inactive; Activity (Aspergillus parasiticus [13]): inactive |
| O=C(COc1ccc2c(c1)CCN1C(=O)CCC21)N1CCCCC1 (stereo not drawn) | inactive | inactive |  |  |  |  |  | inactive | inactive | inactive | inactive | inactive |  |  |  |  |  |  |  |  | Activity (Trichoderma viride [9]): inactive; Activity (Geotrichum candidum [10]): inactive; Activity (Fusarium culmorum [11]): inactive; Activity [12]: inactive; Activity (Aspergillus parasiticus [13]): inactive |
| CN(C)[C@@H]1C(O)=C(C(N)=O)C(=O)[C@@]2(O)C(O)=C3C(=O)c4c(O)cccc4[C@@](C)(O)[C@H]3C[C@@H]12 [TETRACYCLINE] |  |  |  |  |  |  |  |  |  |  |  |  |  | 26 | 25.66 | 27 | 13.33 | 25.66 | 24.33 |  |  |
| O=C1CCC2c3ccc(OCc4ccccc4)cc3CCN12 (stereo not drawn) |  |  |  |  |  |  |  |  |  |  |  |  | 6 | 6.83 | 0 | 0 | 7.26 | 6.33 | 8.66 | 6 | inhibition zone (IZ) (Geotrichum candidum [10]): 6.16 mm; inhibition zone (IZ) (Fusarium culmorum [11]): 12 mm; inhibition zone (IZ) [12]: 11.33 mm; inhibition zone (IZ) (Aspergillus parasiticus [13]): 6.83 mm |
| O=C1CCC2c3cc(O)c(Cl)cc3CCN12 (stereo not drawn) | inactive | inactive | inactive | inactive | inactive | inactive | inactive | inactive | inactive | inactive | inactive | inactive |  |  |  |  |  |  |  |  |  |
| O=C1CCC2c3cc(OCc4ccc(F)cc4)c(OCc4ccc(F)cc4)cc3CCN12 (stereo not drawn) |  |  | inactive | inactive | inactive | inactive | inactive |  |  |  |  |  | 5.83 | 6.33 | 0 | 0 | 7 | 6.83 | 7.33 |  |  |
| CCNC(=O)Oc1cc2c(cc1Cl)CCN1C(=O)CCC21 (stereo not drawn) | inactive | inactive | inactive | inactive | inactive | inactive | inactive | inactive | inactive | inactive | inactive | inactive |  |  |  |  |  |  |  |  |  |
| O=C1CCC2c3cc(O)c(O)cc3CCN12 (racemic) |  |  | inactive | inactive | inactive | inactive | inactive |  |  |  |  |  | 0 | 0 | 0 | 0 | 0 | 0 | 6.66 |  |  |
| O=C(COc1ccc2c(c1)CCN1C(=O)CCC21)Nc1ccccc1 (stereo not drawn) |  |  |  |  |  |  |  |  |  |  |  |  |  | 7.33 | 0 | 0 | 8 | 7.5 | 8.83 |  | Activity (Trichoderma viride [9]): inactive; Activity (Geotrichum candidum [10]): inactive; Activity (Fusarium culmorum [11]): inactive; Activity [12]: inactive; Activity (Aspergillus parasiticus [13]): inactive |
| O=C1CCC2c3ccc(OCc4ccc(F)cc4)cc3CCN12 (stereo not drawn) |  |  |  |  |  |  |  |  |  |  |  |  | 0 | 0 | 0 | 6.33 | 8 | 6.16 | 7.5 | 8.1 | inhibition zone (IZ) (Geotrichum candidum [10]): 7 mm; inhibition zone (IZ) (Fusarium culmorum [11]): 10.5 mm; inhibition zone (IZ) [12]: 10.66 mm; inhibition zone (IZ) (Aspergillus parasiticus [13]): 7.83 mm |
| COc1cc2c(cc1Cl)CCN1C(=O)CCC21 (stereo not drawn) |  |  |  |  |  |  |  |  |  |  |  |  |  | 6.83 | 6.16 | 7.83 | 10.33 | 6.83 | 7.33 | 0 | inhibition zone (IZ) (Geotrichum candidum [10]): 6.33 mm; inhibition zone (IZ) (Fusarium culmorum [11]): 7.5 mm; inhibition zone (IZ) [12]: 6.83 mm; inhibition zone (IZ) (Aspergillus parasiticus [13]): 7.5 mm |
| CCNC(=O)Oc1ccc2c(c1)CCN1C(=O)CCC21 (stereo not drawn) |  |  |  |  |  |  |  |  |  |  |  |  | 7.5 | 8.5 | 6.33 | 0 | 8.83 | 6.83 | 6.5 | 0 | inhibition zone (IZ) (Geotrichum candidum [10]): 0 mm; inhibition zone (IZ) (Fusarium culmorum [11]): 0 mm; inhibition zone (IZ) [12]: 9.66 mm; inhibition zone (IZ) (Aspergillus parasiticus [13]): 0 mm |
